Screens from PubChem.
TAG inh = inhibitors of triacylglycerol accumulation; H9c2 cells, Nile Red lipid (TAG) fluorescence; cells loaded with 200 µM oleic acid; inhibition, % at 12.5 µM; actives 0.66% (n = 230,000); AID 651582;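 active = pattern-corrected inhibition of lipid staining of at least 50% with the nuclear-stain viability signal not falling by more than 50%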;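 note: 0% = DMSO wells and 100% = triacsin C control wells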
T cruzi repl = T. cruzi replication inhibition | actives 1.4% (n = 300,000) | T. cruzi beta-gal in NIH3T3, luminescence, 90 h | inhibition, % (no concentration beside the values);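 active = mean inhibition across valid replicates above about 55%, limit read from the data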;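 note: signal also drops with host cell toxicity which is not excluded here; 0% = plate median of DMSO wells and 100% = zero luminescence signal; higher percent means less beta-gal luminescence so fewer parasites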
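System: mouse NIH/3T3 fibroblasts infected with β-gal-expressing T. cruzi Tulahuen C4 / Input: NIH/3T3 cells, 5,000 per well / Buffer or medium: Low-serum DMEM with 2% FBS / Probe or stimulus: 5000 reporter trypomastigotes per well / Schedule: ≥90 h infection period, 3 h prior cell attachment / Measured by: GalScreen luminescence, 60 min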
MIN6 prolif = induces beta-cell replication in MIN6 cells; AID 2380; proliferation, % at 10 µM; actives 0.29% (n = 330,000); MIN6 cells proliferation, ATPlite luminescence, 48 h; cells starved in 0.2% serum; 100% = growth in 10% serum;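 active = compounds whose signal lies at least 3.5 SD above the mean of all wells on their plate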;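 note: 0% = DMSO-treated cells in low-serum medium and 100% = 10% serum control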
PG9 binder = PG9 antibody binding by small molecule | TR-FRET gp120-PG9 antibody binding | inhibition, % at 6.7 µM | actives 0.43% (n = 360,000); in the data active = inhibition above about 8.5%
hiPSC survival = hiPSC single-cell survival enhancement | survival enhancement, % at 20 µM | ATPlite luminescence; 100% = ROCK inhibitor wells, 0% = DMSO | actives 0.044% (n = 360,000) | AID 602274; in the data active = survival enhancement above about 18%;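 note: cells exposed to compounds for 16 hours before the ATP read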
NR1D1 modulator = Rev-erb alpha (human) modulation | AID 1259318 | P20393 | actives 0.79% (n = 370,000) | Rev-erbα–FITC-DNA binding, fluorescence polarization, 90 min | activity, % at 10 µM;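 active = activity above about 14%, limit read from the data; passing the limit was not always enough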;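 note: 0% = DMSO wells with 35 nM protein and 100% = DMSO wells with 750 nM protein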
Target sequence (P20393 whole entry, looked up): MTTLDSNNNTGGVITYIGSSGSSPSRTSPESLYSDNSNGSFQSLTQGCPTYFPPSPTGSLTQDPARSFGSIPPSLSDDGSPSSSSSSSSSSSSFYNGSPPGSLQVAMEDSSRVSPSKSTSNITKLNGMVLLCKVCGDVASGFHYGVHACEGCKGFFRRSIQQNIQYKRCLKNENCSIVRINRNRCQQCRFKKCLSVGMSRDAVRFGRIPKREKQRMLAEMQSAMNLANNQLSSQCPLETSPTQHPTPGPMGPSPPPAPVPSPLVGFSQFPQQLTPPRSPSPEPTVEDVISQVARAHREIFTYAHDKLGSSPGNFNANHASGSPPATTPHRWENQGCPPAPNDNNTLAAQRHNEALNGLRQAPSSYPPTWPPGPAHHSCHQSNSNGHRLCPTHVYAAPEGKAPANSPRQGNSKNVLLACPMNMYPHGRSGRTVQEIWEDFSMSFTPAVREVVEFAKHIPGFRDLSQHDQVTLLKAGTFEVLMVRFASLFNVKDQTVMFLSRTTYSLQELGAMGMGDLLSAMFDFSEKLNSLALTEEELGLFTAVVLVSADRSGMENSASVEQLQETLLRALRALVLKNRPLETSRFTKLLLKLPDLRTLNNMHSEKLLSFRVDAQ
H9c2 TAG conf = triacylglycerol accumulation inhibition, confirmation | H9c2 lipid accumulation, Nile Red fluorescence; cells loaded with 200 µM oleic acid | AID 651629 | actives 71% (n = 990) | inhibition, % at 12.5 µM | shares compounds with TAG inh;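 active = mean inhibition across replicates of 40% or more; inactive = mean inhibition below 40%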;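 note: plate controls were DMSO only wells for no effect and Triacsin C treated wells for full effect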
Numbers without * were called inactive; . = no result shown. Only some compounds are listed: those with a hit (about 2.9% of all), similar ones and a draw of the others.

SMILES	TAG inh	T cruzi repl	MIN6 prolif	PG9 binder	hiPSC survival	NR1D1 modulator	H9c2 TAG conf
CC(C)(C)c1csc(NNC(=O)c2ccc(Br)cc2)n1	55*	42	-6	0	0	-6	12
C=CCC[C@@H](Cc1ccc(F)cc1)C(=O)OC[C@@H](NC(=O)[C@@H](CC=C)CC(=O)N[C@H](CO)Cc1ccccc1)C(C)(C)C	62*	.	-5	1	-1	6	66*
Cc1cccc(C)c1NC(=O)CNC(=O)C12CC3CC(CC(O)(C3)C1)C2	-7	-16	-2	-1	0	-3	.
C(=N\Nc1nc2ccccc2[nH]1)/c1ccccc1	13	-4	2	-6	0	-2	.
Cc1nn(-c2ccccc2)c2[nH]c(=O)cc(C(F)F)c12	16	.	-1	-2	0	1	.
Cc1ccccc1OCCC(=O)OCC(=O)NC1CCCCC1	-11	-9	0	1	0	-3	.
N#Cc1cc2c(nc1SCC(=O)Nc1sc3c(c1C#N)CCC3)CCCCCC2	4	21	-5	1	1	11	.
CCOc1ccc(CCNC(=O)Cn2c(-c3nonc3N)nc3ccccc32)cc1OCC	57*	.	-2	0	2	6	36
C=C1c2nc3ccccc3n2C=C(c2ccc(C)cc2)N1c1ccccc1	56*	.	.	-2	-3	5	80*
CCCN1C(=O)/C(=C/c2c(NCCCOCC)nc3c(C)cccn3c2=O)SC1=S	-65	.	.	0	0	-3	.
C=CCc1cc(C=O)cc(OC)c1OCc1c(Cl)cccc1Cl	.	-7	-6	2	5	9	.
COc1cccc(NC(=O)CCN2C(=O)c3cccc([N+](=O)[O-])c3C2=O)c1	.	0	-3	-1	-1	7	.
CCOC(=O)c1c(C)[nH]c(-c2csc(N)n2)c1C	64*	.	.	-4	2	.	5
CCCCCCCC(=O)Nc1cc(C(=O)NCCC)ccc1N1CCC2(CC1)CC(c1cccc(Br)c1)=NO2	70*	37	-4	0	0	-4	61*
O=C(CSc1nc2nc(-c3cccs3)cc(C(F)(F)F)c2c(=O)[nH]1)NCc1ccco1	.	-3	0	4	3	5	.
COC(=O)[C@]12C[C@H](CC(=O)NCc3cccc4ccccc34)C(=O)N(CCC3=CCCCC3)C1=C[C@H](C(C)C)O[C@@H]2C1CC1	.	.	.	.	.	-1	.
COc1ccc(-c2cc(C(=O)Nc3cc(OC)cc(C(=O)Nc4cccc(C(F)(F)F)c4)c3)[nH]n2)cc1	84*	49	-7	-3	-3	-2	77*
COc1ccc(NS(=O)(=O)c2cccc(C(=O)N/N=C/c3cn(-c4ccccc4)nc3-c3ccccc3)c2)cc1	60*	-1	-3	-1	-1	-5	62*
COc1ccc2cc3cc(C(=O)NCC4COc5ccccc5O4)oc3nc2c1 (stereo unspecified)	57*	18	0	6	-3	22	33
CCCCSc1nnc(-c2ccc(NC(=O)CCc3ccccc3)cc2)n1C	51*	11	-2	0	0	4	34
C=CC[C@@H](CC(=O)N[C@@H](CO)Cc1ccccc1)C(=O)N[C@H](COC(=O)[C@@H](CC=C)Cc1ccc(F)cc1)C(C)(C)C	22	.	-6	1	11	-2	.
COc1ccccc1Oc1ccc(S(=O)(=O)N2CCOCC2)cc1S(=O)(=O)N1CCOCC1	.	1	-3	1	2	2	.
COc1ccccc1NC(=O)C(C)NS(=O)(=O)c1ccc(F)cc1 (stereo unspecified)	19	-6	-3	0	3	-5	.
Cc1ccc(S(=O)(=O)NCCSCc2ccccc2)cc1	-7	-6	-1	-1	-2	-5	.
CCOc1c(Cl)cc(CNc2ccc(S(N)(=O)=O)cc2)cc1OC	.	-21	-2	-1	0	3	.
SMILES	TAG inh	T cruzi repl	MIN6 prolif	PG9 binder	hiPSC survival	NR1D1 modulator	H9c2 TAG conf
Cc1ccc(CN(C(=O)c2csnn2)C(C(=O)NC2CCCC2)c2ccc(C)o2)cc1 (stereo unspecified)	51*	1	-1	0	-3	1	42*
C=CC[C@@H](CC(=O)N(CCO)Cc1ccccc1)C(=O)N[C@H](COC(=O)[C@@H](CC=C)Cc1ccc(F)cc1)Cc1c[nH]c2ccccc12	62*	.	-6	0	-2	3	63*
Cc1ccc(-n2cc(CNCCCn3cccn3)c(-c3cccc(C)c3)n2)cc1	52*	19	-8	-2	-1	-1	52*
CN(C)CCNC(=O)c1cccc2ccc(-c3ccc(-c4ccccc4)cc3)nc12	60*	.	.	2	-2	2	66*
O=C(CSc1cccc2cccnc12)Nc1ccc(S(=O)(=O)N2CCOCC2)cc1	72*	63*	-5	-1	0	-4	57*
CCC(=O)OCCNc1cc(SCCC(=O)OC)c2nonc2c1[N+](=O)[O-]	15	5	-3	1	-2	-2	.
CC(C)c1ccc(/C=N/Nc2cc(N3CCOCC3)nc(N3CCOCC3)n2)cc1	.	.	-3	-1	1	-2	.
CS(=O)(=O)c1ccc(C(=O)OCC(=O)N2CCN(CCC3CCCCC3)CC2)cc1[N+](=O)[O-]	4	.	.	0	2	-10	.
CCOc1ccc(S(=O)(=O)N2CCC(C(=O)NCc3ccco3)CC2)cc1	.	-8	-3	-1	1	-4	.
CCN(CC)CCCNc1nc2cc(OC)c(OC)cc2c2nc(-c3ccccc3)nn12	61*	61*	-6	2	-6	-7	36
COc1ccccc1NC(=O)Nc1ccc(C(N)=O)cc1	-1	-15	0	0	0	1	.
CCCOc1ccc(F)cc1-c1cc(C(=O)NCc2cc(OC)cc(OC)c2)[nH]n1	54*	.	.	-1	10	-3	50*
Cc1cccc(N2CCN(C(=O)C3COc4ccccc4O3)CC2)c1C (stereo unspecified)	.	8	-4	-2	-1	2	.
